Assay results published in PMC6863055 (Dalton transactions (Cambridge, England : 2003), 2019).
Read-outs that look alike come from different tables or passages of the source. Marks after values point to notes of the source that are not given here. One block for each compound: values may come before it.

Experiments:
[1] = ref [51], [52]; cited from earlier work
[2] = Protonation constants by pH-potentiometric titration; format: physicochemical
Procedure, shortened: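 Test compound (2.28 mM) titrated directly with standardized NaOH over pH 1.80–12.00. Samples were 6.00 mL, thermostatted at 25 °C, held at 0.15 M NaCl, stirred under N2. The electrode was calibrated with KH-phthalate (pH 4.005) and borax (pH 9.177) buffers. [H+] was obtained by the Irving method (pKw 13.820). Protonation constants come from fitting the pH-potentiometric data.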

[3] = Formation constants with Mg2+; format: binding; settings: Mg^2+; I=0.15 M NaCl, T=298 K
Procedure, shortened: (§1)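 Complexes were studied by direct pH-potentiometric titration at 1:1 and 2:1 metal-to-ligand ratios, with 150–200 data pairs and 1 min equilibration per point. With metal in excess, titration continued until precipitate appeared (pH 7–9). Samples were at 25 °C, 0.15 M NaCl, under N2, with a calibrated electrode and [H+] corrected by the Irving method.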

[4] = Cu^2+, cited from earlier work; for log β [ML]/[M][L]: I=0.5 M, NaNO3, ref [57]
[5] = Zn^2+, cited from earlier work
[6] = Formation constants with Ca2+; format: binding; settings: Ca^2+; I=0.15 M NaCl, T=298 K
Procedure, shortened: as §1

[7] = Formation constants with Cu2+; format: binding; settings: Cu^2+, I=0.15 M NaCl, T=298 K
[8] = Formation constants with Zn2+; format: binding; settings: Zn^2+; I=0.15 M NaCl, T=298 K
Procedure, shortened: as §1

[9] = Metabolic stability in mouse liver microsomes; format: in vitro ADME; settings: murine liver microsomes
Procedure, shortened: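 Male ICR/CD-1 mouse liver microsomes (0.25 mg) in 50 mM Tris pH 7.5 with test compound at 2 µM final (DMSO stock). Incubated at 37 °C with shaking and an NADPH-regenerating system (NADP, glucose-6-phosphate, G6P dehydrogenase). Time points were quenched with acetonitrile, 0.2% formic acid and tolbutamide internal standard; the T0 sample was quenched before compound or cofactors were added. Parent was measured by LC-MS/MS (223.1→180.1). Half-life = 0.693/slope of ln % remaining versus time.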

[10] = Metabolic stability in mouse hepatocytes; format: in vitro ADME
Procedure, shortened: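 Murine hepatocytes (1×10^6/mL) incubated with test compound (2 µM final, DMSO stock) for 0–240 min at 37 °C, 5% CO2. Reactions were quenched with two volumes of acetonitrile containing 0.15% formic acid and tolbutamide internal standard, then analysed by LC-MS/MS. % remaining is relative to T0. Half-life = 0.693/slope of ln % remaining versus time; CLint was taken from the slope of ln peak-area ratio versus time.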

[11] = tested on: FRDA cells; settings: at 125 nM; toxicity induced by BSO in FRDA cells; ref [5]; cited from earlier work
[12] = I=0.15 M, NaClO4; ref [45]; cited from earlier work
[13] = Mg^2+; I=0.5 M, KNO3; ref [53]; cited from earlier work
[14] = Ca^2+, I=0.1 M, NaNO3, ref [54], cited from earlier work

SMILES: Oc1cccnc1 [3-pyridol]
acidity constant of aromatic -OH functionality [1]: 8.72

SMILES: Oc1ccncc1 [4-pyridol]
acidity constant of aromatic -OH functionality [1]: 11.09

log K1^H (protonation constant) ([2]; I=0.15 M NaCl, T=298 K): 11.37 (1)
log K2^H (protonation constant) ([2]; I=0.15 M NaCl, T=298 K): 8.22(5)
∑ log KN-donors ([2]; I=0.15 M NaCl, T=298 K): 21.20
log K3^H (protonation constant) ([2]; I=0.15 M NaCl, T=298 K, for L2 and L3 the pyridol -OH): 1.61(5)
SMILES: c1cc2nc(c1)CNCCNCCNC2 [L1, 3,6,9,15-tetraazabicyclo[9.3.1]penta-deca-1(15),11,13-triene]
log β [ML]/[M][L] [3]: 4.04(2)
log β [ML]/[M][L][OH^−] ([4]; previously described by others, ref [47], [57], [58], [62]): 7.48^c
log β [ML]/[M][L] ([5]; I=0.5 M, KNO3, ref [47]): 14.40^f
log β [ML]/[M][L][OH^−] ([5]; I=0.5 M, KNO3, ref [47]): 8.50^f

isoelectric point (pI) [2]: 10.31
log K1^H (protonation constant) ([2]; I=0.15 M NaCl, T=298 K): 11.56(3)
log K2^H (protonation constant) ([2]; I=0.15 M NaCl, T=298 K): 9.05(5)
log K4^H (protonation constant) ([2]; I=0.15 M NaCl, T=298 K): 1.68(5)
∑ log KN-donors ([2]; I=0.15 M NaCl, T=298 K): 22.29
fraction of [H2(L2)]^+ species in solution ([2]; at biological pH): 97%
% of molecule retained at termination of the experiment ([9]; NADPH regenerating system, 2 µM): 65%
in vitro half-life ([9]; NADPH regenerating system, 2 µM, substrate depletion): greater than 120 min
clearance classification ([9]; Phase I): low-moderate clearance
calculated Clint ([10]; murine hepatocytes): < 0.02 µL/min/million cells
clearance classification ([10]; murine hepatocytes): low clearance
half-life ([10]; murine hepatocytes 1×10^6/mL, 2 µM, 0–240 min): greater than 240 min
% depleted over the time course of the experiment ([10]; murine hepatocytes, 0–240 min): 2–9%
SMILES: Oc1cc2nc(c1)CNCCNCCNC2 [L2, 3,6,9,15-tetraazabicyclo[9.3.1]penta-deca-1(15),11,13-trien-13-ol]
log β [MHL]/[M][L][H^+] [3]: 13.53(2)
log β [ML]/[M][L] [3]: 4.96(1)
log β [MHL]/[M][L][H^+] [6]: 13.66(5)
log β [MHL]/[M][L][H^+] [7]: 25.79(3)
log β [ML]/[M][L] [7]: 19.16(11)
log β [ML]/[M][L][OH^−] [7]: 8.55(13)
log β [MH2L]/[M][L][H^+]^2 ([7]; determined by direct UV-vis titration): 28.38(5)^a
log β [MH2L]/[M][L][H^+]^2 [8]: 25.72(7)
log β [MHL]/[M][L][H^+] [8]: 23.02(3)
log β [ML]/[M][L] [8]: 17.18(7)
log β [ML]/[M][L][OH^−] [8]: 8.92(9)
quenching of radical based toxicity [11]: 100%

SMILES: C1CNCCNCCNCCN1 [cyclen]
log K1^H (protonation constant) [12]: 10.66
log K2^H (protonation constant) [12]: 9.69
log K3^H (protonation constant) [12]: 1.41
∑ log KN-donors [12]: 21.76
log β [ML]/[M][L] [13]: 2.25^a
log β [ML]/[M][L] [14]: 3.12
log β [ML]/[M][L] ([14]; listed as Cyclen): 3.12^b
log β [ML]/[M][L] [4]: 23.3
log β [ML]/[M][L] ([4]; listed as Cyclen): 23.3^d
log β [ML]/[M][L] ([5]; ref [58]): 16.2^e
